Rows were chosen to be rich in hits. Some 1.3% of all compounds tested hit in one or more screens of this group.
Hep lipid drop: modulators of hepatic lipid droplet formation; AML12 mouse hepatocytes, oleate lipid droplets, BODIPY imaging; inhibition, % at 6.5 µM; 240,000 tested, 0.4% active;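 active means lipid droplet intensity inhibited by at least 50%, with more than 500 cells counted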
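Test system: AML12 hepatocytes (mouse); reagent: oleate loading, 100 µM; dosing: one dose, 6.5 µM compound; incubation: overnight exposure; signal: fluorescence imaging, 20x objective, two fields per well; read-out basis: % inhibition of corrected integrated BODIPY droplet signal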
core dimer inh: blocks dimerization of HCV core protein. AID 1899. TR-FRET GST/Flag-core106 dimerization, 1536-well. inhibition, % at 5 µM. 300,000 tested, 0.33% active;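 active means inhibition above the mean of all tested compounds plus 3 SD, set per screening campaign, cut at about 45% in these data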
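assay system = GST-tagged and Flag-tagged HCV core protein residues 1-106 | controls = unlabelled core106 and no-GST-core106 wells | incubation = compound-protein-antibody incubation 4 h at 22.5 °C | probe or stimulus = Eu donor and XL665 acceptor anti-tag antibodies | read-out = % inhibition based on acceptor/donor emission ratio | signal = TR-FRET 671 and 617 nm emission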
Tb MetRS inh: Trypanosoma brucei MetRS inhibition; purified T. brucei MetRS, ATP depletion, Kinase-Glo luminescence; inhibition, % at 11.9 µM; 360,000 tested, 0.4% active;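 active means inhibition above a per-plate cutoff of the control wells' mean inhibition plus 3 SD, cut at about 5.5% in these data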;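 further: 0% = DMSO wells median and 100% = median of wells with control inhibitor compound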
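Assay system: T. brucei methionyl-tRNA synthetase, purified | Medium: HEPES buffer with MgCl2, KCl, DTT, spermine, BSA, pyrophosphatase | Compound: 11.9 µM single point | Incubation: 15 min enzyme-compound preincubation, 2 h reaction, 10 min detection, 25 °C | Measured by: Kinase-Glo luciferase luminescence reporting remaining unconsumed ATP | Measure: % inhibition normalized to control-well medians | Replication: Singlicate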
NS3 helicase inh: blocks Hepatitis C virus NS3 helicase unwinding; NS3 helicase DNA unwinding, Cy5 molecular beacon fluorescence; inhibition, % at 10.9 µM; 290,000 tested, 0.56% active;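 active means inhibition above the mean of all tested compounds plus 3 SD, set per campaign, cut at about 35% in these data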;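 further: 0% = DMSO wells and 100% = thioflavine S control wells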
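Assay system: hepatitis C virus NS3 helicase domain fragment enzyme. Also added: annealed dual-labelled DNA beacon duplex, ATP-started. Timing: 1 h reaction at 25 °C, ATP-initiated. Technique: Cy5 fluorescence at 0 and 60 min, beacon hairpin quenching. Evaluation: % inhibition of unwinding. Replication: one well per compound.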
Lipid drop inh: confirmation of inhibitors of hepatic lipid droplet formation. shares compounds with Hep lipid drop. AML12 mouse hepatocytes, BODIPY lipid droplet imaging; droplets induced with 100 µM oleic acid. inhibition, % at 5.2 µM. 870 tested, 65% active;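 active means inhibition of lipid droplet metric at least 50%, with more than 300 cells in each of four replicates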;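 further: plate controls were DMSO with oleic acid for no effect and 5 µM Triacsin-C for full effect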
AML12 cytotox: AML12 hepatocyte cytotoxicity (counter-screen); z-score at 5 µM; AID 463200; shares compounds with Hep lipid drop; 870 tested, 3% active; AML12 mouse hepatocytes, DAPI nuclear morphology cytotoxicity imaging; active compounds read high; cells fed 100 µM oleate overnight; in the data active means z-score above about 6.3;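 further: compound exposure lasted overnight at 37 °C before fixation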
AML12 tox conf: AML12 hepatocyte cytotoxicity, confirmed; shares compounds with Hep lipid drop; 530 tested, under 10 active; cytotoxicity, % at 50 µM; AML12 mouse hepatocyte viability, ATP luminescence; cells loaded with 100 µM oleic acid;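 active means cytotoxicity above 50% in each of four replicates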;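 further: compound exposure lasted overnight at 37 °C before the ATP read; 0% = DMSO-treated cells and 100% = wells with no cells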
Numbers without * were called inactive; . = no result shown.

SMILES | Hep lipid drop | core dimer inh | Tb MetRS inh | NS3 helicase inh | Lipid drop inh | AML12 cytotox | AML12 tox conf
O=C(COC(=O)c1cccnc1)Nc1cccc(Cl)c1 | . | 13.0 | -0.3 | -3.2 | . | . | .
CCOC(=O)C1CCC(CN(Cc2ccccc2)S(=O)(=O)c2ccc([N+](=O)[O-])cc2)CC1 (stereo not drawn) | 59.4* | 10.4 | 0.0 | 8.7 | 81.5* | -0.462 | 6.5
CN(C)S(=O)(=O)c1cccc(NC(=O)CC23CC4CC(CC(C4)C2)C3)c1 | 83.9* | -1.7 | 0.6 | 1.1 | 24.3 | -0.171 | .
COCCNC(=O)c1cc2cc3ccc(OC)cc3nc2o1 | . | -1.2 | 0.0 | 18.5 | . | . | .
Cc1cc(C)c2nc(NC(=O)C3CC(=O)N(Cc4ccco4)C3)sc2c1 (stereo not drawn) | 7.7 | 2.8 | -1.8 | 12.8 | . | . | .
CCOc1ccc(CCNC(=O)C2CC=CCC2C(=O)OC(C)C)cc1OCC (stereo not drawn) | 114.2* | -12.3 | 0.2 | 5.7 | 106.5* | 0.382 | 13.0
CC(C)C(C)NC(=O)CSc1nc2scc(-c3ccco3)c2c(=O)n1-c1ccccc1 (stereo not drawn) | 59.8* | 39.0 | -1.2 | 2.5 | 31.7 | -0.739 | .
CCOc1ccc(CCNC(=O)C2CCN(S(=O)(=O)N3CC(C)CC(C)C3)CC2)cc1OCC (stereo not drawn) | 81.9* | 10.1 | -0.1 | 0.3 | 4.8 | -0.364 | .
CCc1ccccc1NS(=O)(=O)c1cc2c(cc1C)n(C)c(=O)c(=O)n2C | 84.6* | -3.1 | -1.1 | -0.4 | 105.0* | -0.205 | 8.9
CCOc1ccc(CCNC(=O)c2cccs2)cc1OCC | 75.6* | 1.6 | -0.5 | -1.6 | 99.5* | -0.446 | 8.3
Cc1cc(C)cc(NC(=O)N2CCC(C(=O)c3ccc(F)cc3)CC2)c1 | 66.9* | 6.2 | 0.1 | -11.3 | 96.0* | 0.074 | 12.8
COc1ccc(NC(=O)[C@H](C)NC(=O)[C@@H]2Cc3ccccc3CN2C(=O)OC(C)(C)C)cc1 | 54.8* | -0.4 | 0.0 | -2.9 | 91.3* | -1.1 | 9.0
COc1ccc(CCNC(=O)c2ccccc2NC(=O)C2=C(C)OCCS2)c(OC)c1 | -60.6 | 10.4 | -0.3 | -6.9 | . | . | .
CC(C)Oc1ccc(C(=O)OC(C)C(=O)Nc2nc(-c3cccc([N+](=O)[O-])c3)cs2)cc1 (stereo not drawn) | 91.2* | -2.7 | -0.7 | 5.7 | 96.9* | 0.343 | 10.3
COc1ccc(C(=O)[C@H]2[C@H]3C(=O)N(c4ccc(OC(C)=O)cc4)C(=O)[C@H]3C3C=CC=NN32)cc1 (stereo partly drawn) | 12.9 | 26.1 | 2.2 | -0.2 | . | . | .
Cc1cc(OCC(=O)NCCc2cccc(F)c2)c2c(C)cc(=O)oc2c1 | 1.9 | -9.8 | -0.3 | 8.2 | . | . | .
O=S(=O)(Nc1nccs1)c1ccc(Cl)cc1 | 17.1 | 1.4 | 0.1 | 2.9 | . | . | .
COC(=O)c1ccc2c(c1)NC(=O)C(N(CC(C)C)CC(C)C)S2 (stereo not drawn) | 83.6* | 4.5 | -0.4 | 10.5 | 15.1 | -0.347 | .
O=C(CSCC(=O)N1CCCc2ccccc21)Nc1nc(-c2ccccc2)cs1 | 69.0* | 12.9 | 0.5 | -15.6 | 90.0* | -0.0781 | 24.2
CS(=O)(=O)c1nc(S(=O)(=O)c2ccc(Cl)cc2)c(N2CCC(O)CC2)s1 | -18.6 | -20.8 | -0.1 | 14.0 | . | . | .
O=c1[nH]c(CSc2nnc(-c3ccccc3)n2-c2ccccc2)nc2ccccc12 | 61.8* | -17.2 | -0.9 | -9.2 | 11.4 | -0.267 | .
Cc1cnc(C=O)c2cccc([N+](=O)[O-])c12 | . | . | 0.4 | . | . | . | .
CCOC(=O)N1CCN(C(=O)CSCC(=O)Nc2nc(-c3cccs3)cs2)CC1 | 78.7* | -0.3 | -1.0 | -4.5 | 96.9* | -0.235 | 18.6
CCOc1ccc(C(=O)OCC(=O)Nc2nc(OC)cc(OC)n2)cc1OCC | 63.6* | 0.0 | -0.6 | -4.9 | 102.2* | -0.562 | 15.0
CCOc1ccc(CCNC(=O)CCS(=O)(=O)c2ccc(OC)cc2)cc1OCC | 84.3* | 1.0 | -0.8 | 8.5 | 97.2* | -0.439 | 10.3
CCOc1cc2c(cc1OCC)C(c1ccccc1)N(c1ccccc1)C(=O)C2 (stereo not drawn) | 89.4* | 8.5 | 0.3 | -5.2 | 106.8* | -0.327 | 3.1
CC(=O)Nc1cccc(/C(C)=N\NC(=O)c2ccc(Cn3nc([N+](=O)[O-])c(Cl)c3C)o2)c1 | 34.8 | -10.9 | 0.3 | -4.6 | . | . | .
